From ChEMBL document CHEMBL1212834, “Pyrido[2,3-b]pyrazines, discovery of TRPV1 antagonists with reduced potential for the formation of reactive metabolites” (Bioorg Med Chem Lett, 2010)

What was measured:
[1] = AUC (0 to 24 hrs) in rat at 10 mg/kg, po; type: ADME, organism-based; set-up: time < 24 hr, dose 10 mg/kg, route oral; conditions: plasma
How it was run: (§1)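 Oral PK at the dose in the line, given as a suspension in 0.5% methocel. […] Reported as mean ± error.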

[2] = Plasma concentration in rat complete Freund's adjuvant-induced inflammation model at 3 mg/kg, po at 2 hrs on third day; type: ADME, organism-based; set-up: dose 3 mg/kg, route oral
How it was run: (§2)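 CFA (200 µL) injected intraplantar into left hind paw; next day rats dosed orally once daily for three consecutive days (1, 3 or 10 mg/kg, suspension in 0.5% methocel). Separate cohort: plasma sampled each day 2 h after dosing.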

[3] = Oral bioavailability in rat at 1 mg/kg; type: ADME, organism-based; conditions: in vivo
How it was run: (§3)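 Oral bioavailability from a 1 mg/kg po dose (suspension in 0.5% methocel), compared against a 1 mg/kg iv dose (solution in 3:1 PEG300:water).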

[4] = Oral bioavailability in dog at 1 mg/kg; type: ADME, organism-based, Canis lupus familiaris; conditions: in vivo; how it was run: as §3
[5] = Plasma concentration in rat complete Freund's adjuvant-induced inflammation model at 3 mg/kg, po QD for 3 consecutive days measured at 2 hrs post dose on day 1; type: ADME, organism-based; set-up: dose 3 mg/kg, route oral; how it was run: as §2
[6] = Cmax in rat at 100 mg/kg, po; type: ADME, organism-based; set-up: dose 100 mg/kg, route oral; conditions: in vivo; how it was run: as §1
Rattus norvegicus = experiment: Antiinflammatory activity in rat assessed as inhibition of complete Freund's adjuvant-induced hind paw edema at 3 mg/kg, po administered 1 day after complete Freund's adjuvant challenge QD for 3 consecutive days measured at 2 hrs post dose on day 1; type: functional
How it was run: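 CFA 200 µL injected intraplantar into the left hind paw. From the next day, 1, 3 or 10 mg/kg po once daily for 3 days as a suspension in 0.5% methocel.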

[7] = Cmax in rat at 10 mg/kg, po; type: ADME, organism-based; set-up: dose 10 mg/kg, route oral; conditions: in vivo; how it was run: as §1
[8] = Plasma concentration in rat complete Freund's adjuvant-induced inflammation model at 10 mg/kg, po at 2 hrs on second day; type: ADME, organism-based; set-up: dose 10 mg/kg, route oral; how it was run: as §2
[9] = Oral bioavailability in rhesus monkey at 1 mg/kg; type: ADME, organism-based, Macaca mulatta; conditions: in vivo; how it was run: as §3
[10] = AUC (0 to 24 hrs) in rhesus monkey at 1 mg/kg, po; type: ADME, organism-based, Macaca mulatta; set-up: time < 24 hr, dose 1 mg/kg, route oral; conditions: plasma; how it was run: as §1
[11] = Apparent permeability across MDCK cell membrane; type: ADME, cell-based, Canis lupus familiaris; conditions: dog
How it was run: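 Permeability across MDCK cell monolayers, reported as Papp. Efflux ratio calculated as (B→A)/(A→B).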

[12] = Plasma concentration in rat complete Freund's adjuvant-induced inflammation model at 1 mg/kg, po QD for 3 consecutive days measured at 2 hrs post dose on day 2; type: ADME, organism-based; set-up: dose 1 mg/kg, route oral; how it was run: as §2
[13] = Cmax in rat at 1 mg/kg, po; type: ADME, organism-based; set-up: dose 1 mg/kg, route oral; conditions: in vivo; how it was run: as §1
[14] = Plasma concentration in rat complete Freund's adjuvant-induced inflammation model at 10 mg/kg, po QD for 3 consecutive days measured at 2 hrs post dose on day 1; type: ADME, organism-based; set-up: dose 10 mg/kg, route oral; how it was run: as §2
[15] = target: Transient receptor potential cation channel subfamily V member 1 (Homo sapiens, UniProt Q8NER1); experiment: Antagonist activity at human TRPV1 assessed as inhibition of capsaicin-induced receptor activation by FLIPR assay; type: functional
How it was run: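 Human TRPV1 activated by capsaicin; inhibition read by FLIPR. IC50 is the mean of ≥3 experiments.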

[16] = AUC (0 to 24 hrs) in rat at 1 mg/kg, po; type: ADME, organism-based; set-up: time < 24 hr, dose 1 mg/kg, route oral; conditions: plasma; how it was run: as §1
[17] = Clearance in rat at 1 mg/kg, iv; type: ADME, organism-based; set-up: dose 1 mg/kg, route intravenous; conditions: in vivo
How it was run: (§4)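 IV PK at 1 mg/kg, given as a solution in 3:1 PEG300:water. Plasma half-life, clearance and volume of distribution derived.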

Canis familiaris [18] = species on record: Canis familiaris; experiment: Cardiotoxicity in dog assessed as effect on mean arterial pressure at plasma concentration of up to 24 uM; type: toxicity, organism-based, Canis lupus familiaris
[19] = Volume of distribution in dog at 1 mg/kg, iv; type: ADME, organism-based, Canis lupus familiaris; set-up: dose 1 mg/kg, route intravenous; conditions: in vivo
How it was run: (§5)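 Intravenous dose of 1 mg/kg given as a solution in 3:1 PEG300:water to rat, dog or rhesus monkey. Plasma PK parameters (T1/2, clearance, Vd) derived.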

[20] = Cmax in dog at 10 mg/kg, po; type: ADME, organism-based, Canis lupus familiaris; set-up: dose 10 mg/kg, route oral; conditions: in vivo; how it was run: as §1
[21] = Cmax in rhesus monkey at 1 mg/kg, po; type: ADME, organism-based, Macaca mulatta; set-up: dose 1 mg/kg, route oral; conditions: in vivo; how it was run: as §1
[22] = target: Transient receptor potential cation channel subfamily V member 1 (Rattus norvegicus, UniProt O35433); type: functional, tissue-based, Sprague-Dawley, Dorsal root ganglion; conditions: read-out: IC50
Liver microsomes = experiment: Metabolic stability in rat liver microsomes assessed per mg of protein at 8.1 mg/kg, po after 2 to 24 hrs; type: ADME, organism-based, Microsome; set-up: dose 8.1 mg/kg, route oral
[23] = AUC (0 to 24 hrs) in rat brain at 10 mg/kg, po; type: ADME, organism-based; set-up: time < 24 hr, dose 10 mg/kg, route oral
[24] = Cmax in rat brain at 10 mg/kg, po; type: ADME, organism-based; set-up: dose 10 mg/kg, route oral
MDCK = experiment: Efflux ratio of permeability from basolateral to apical side over apical to basolateral side of MDCK cells; conditions: dog
[25] = AUC (0 to 24 hrs) in dog at 1 mg/kg, po; type: ADME, organism-based, Canis lupus familiaris; set-up: time < 24 hr, dose 1 mg/kg, route oral; conditions: plasma; how it was run: as §1
[26] = Clearance in dog at 1 mg/kg, iv; type: ADME, organism-based, Canis lupus familiaris; set-up: dose 1 mg/kg, route intravenous; conditions: in vivo; how it was run: as §4
Canis familiaris [27] = species on record: Canis familiaris; experiment: Cardiotoxicity in dog assessed as effect on heart rate at plasma concentration of up to 24 uM; type: toxicity, organism-based, Canis lupus familiaris
[28] = Plasma concentration in rat complete Freund's adjuvant-induced inflammation model at 3 mg/kg, po QD for 3 consecutive days measured at 2 hrs post dose on day 2; type: ADME, organism-based; set-up: dose 3 mg/kg, route oral; how it was run: as §2
[29] = Metabolic stability in rat liver microsomes assessed as compound remaining after 10 min; type: ADME, Microsome; conditions: read-out: Stability
[30] = Cmax in rat brain of complete Freund's adjuvant-induced inflammation model at 10 mg/kg, po; type: ADME, organism-based; set-up: dose 10 mg/kg, route oral
[31] = Volume of distribution in rat at 1 mg/kg, iv; type: ADME, organism-based; set-up: dose 1 mg/kg, route intravenous; conditions: in vivo; how it was run: as §5
[32] = Half life in dog at 1 mg/kg, iv; type: ADME, organism-based, Canis lupus familiaris; set-up: dose 1 mg/kg, route intravenous; conditions: in vivo; how it was run: as §4
[33] = Ratio of drug level in brain to plasma in rat at 10 mg/kg, po; type: ADME, organism-based; set-up: dose 10 mg/kg, route oral; conditions: read-out: BPR

Sequence of Transient receptor potential cation channel subfamily V member 1 (Rattus norvegicus, UniProt O35433) (O35433 whole entry): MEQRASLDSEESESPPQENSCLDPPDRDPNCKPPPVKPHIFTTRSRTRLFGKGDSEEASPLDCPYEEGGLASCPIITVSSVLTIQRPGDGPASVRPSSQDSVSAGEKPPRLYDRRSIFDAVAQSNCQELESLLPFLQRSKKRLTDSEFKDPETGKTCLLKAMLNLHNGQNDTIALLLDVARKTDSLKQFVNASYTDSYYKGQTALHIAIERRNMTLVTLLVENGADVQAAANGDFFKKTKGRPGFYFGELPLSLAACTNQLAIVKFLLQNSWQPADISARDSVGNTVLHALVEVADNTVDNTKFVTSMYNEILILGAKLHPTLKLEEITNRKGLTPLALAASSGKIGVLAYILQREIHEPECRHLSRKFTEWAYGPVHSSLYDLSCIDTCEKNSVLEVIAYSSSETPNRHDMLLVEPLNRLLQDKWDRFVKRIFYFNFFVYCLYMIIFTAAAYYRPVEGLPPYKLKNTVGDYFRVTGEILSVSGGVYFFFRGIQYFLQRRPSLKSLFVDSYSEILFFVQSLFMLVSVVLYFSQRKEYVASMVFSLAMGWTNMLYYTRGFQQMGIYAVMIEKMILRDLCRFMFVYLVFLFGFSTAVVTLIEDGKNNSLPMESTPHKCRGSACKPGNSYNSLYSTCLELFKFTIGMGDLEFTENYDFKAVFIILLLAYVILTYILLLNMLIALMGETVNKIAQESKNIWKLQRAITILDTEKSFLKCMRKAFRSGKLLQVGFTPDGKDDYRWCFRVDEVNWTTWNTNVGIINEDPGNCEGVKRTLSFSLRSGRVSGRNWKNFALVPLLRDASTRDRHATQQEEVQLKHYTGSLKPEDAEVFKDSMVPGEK
Sequence of Transient receptor potential cation channel subfamily V member 1 (Homo sapiens, UniProt Q8NER1) (Q8NER1 whole entry): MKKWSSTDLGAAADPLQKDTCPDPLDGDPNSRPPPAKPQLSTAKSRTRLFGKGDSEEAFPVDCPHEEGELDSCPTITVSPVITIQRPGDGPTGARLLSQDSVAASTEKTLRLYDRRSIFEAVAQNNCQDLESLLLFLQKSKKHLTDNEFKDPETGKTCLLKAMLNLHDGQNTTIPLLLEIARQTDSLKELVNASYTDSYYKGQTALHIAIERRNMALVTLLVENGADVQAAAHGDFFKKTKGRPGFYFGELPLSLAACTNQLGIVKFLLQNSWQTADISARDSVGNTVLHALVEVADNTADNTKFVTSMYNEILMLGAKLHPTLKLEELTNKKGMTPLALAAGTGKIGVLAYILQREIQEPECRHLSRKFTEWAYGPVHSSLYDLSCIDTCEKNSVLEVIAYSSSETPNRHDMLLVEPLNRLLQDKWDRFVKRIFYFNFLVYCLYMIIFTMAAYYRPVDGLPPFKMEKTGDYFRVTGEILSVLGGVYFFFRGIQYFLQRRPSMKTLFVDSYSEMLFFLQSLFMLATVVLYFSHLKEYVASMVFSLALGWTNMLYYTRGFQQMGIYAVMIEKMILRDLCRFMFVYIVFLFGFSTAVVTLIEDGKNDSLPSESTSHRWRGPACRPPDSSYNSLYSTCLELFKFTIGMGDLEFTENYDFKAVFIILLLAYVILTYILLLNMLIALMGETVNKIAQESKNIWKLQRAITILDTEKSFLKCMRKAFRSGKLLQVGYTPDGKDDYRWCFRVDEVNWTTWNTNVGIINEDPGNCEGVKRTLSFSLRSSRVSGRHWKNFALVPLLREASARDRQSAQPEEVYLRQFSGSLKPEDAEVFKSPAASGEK

AUC(0-t) at 24 h [1]: 29.9 µM·h
concentration at 2 h [2]: 1280 nM
bioavailability [3]: 103%
bioavailability [4]: 57%
concentration at 2 h [5]: 1200 nM
Cmax [6]: 15 µM
Cmax [7]: 2100 nM
concentration at 2 h [8]: 3.12 µM
bioavailability [9]: 38%
AUC(0-t) at 24 h [10]: 4.9 µM·h
Papp [11]: 34 ×10⁻⁶ cm/s
concentration at 2 h [12]: 360 nM
Cmax [13]: 300 nM
concentration at 2 h [14]: 2430 nM
IC50 [15]: 0.8 nM
AUC(0-t) at 24 h [16]: 1.4 µM·h
clearance [17]: 25 mL/min/kg
Vd [19]: 1.3 L/kg
Cmax [20]: 5.2 µM
Cmax [21]: 700 nM
IC50 [22]: 1.3 nM
Stability (Liver microsomes): < 10 pmol
AUC(0-t) at 24 h [23]: 3.4 µM·h
Cmax [24]: 300 nM
Ratio (MDCK): 3.1
AUC(0-t) at 24 h [25]: 2.7 µM·h
clearance [26]: 7.4 mL/min/kg
concentration at 2 h [28]: 1100 nM
remaining at 10 min [29]: 100%
Cmax [30]: 300 nM
Vd [31]: 4.3 L/kg
half-life [32]: 90 min
Kp [33]: 0.1
Compound: NC(=O)c1cnc(-c2cnc3c(Nc4ccc(C(F)(F)F)cn4)ccnc3n2)c(C(F)(F)F)c1
inhibition in vivo at 3 mg/kg (Rattus norvegicus): 65%
Activity (Canis familiaris [18]): Non-toxic
Activity (Canis familiaris [27]): Non-toxic
